Paper PMC3246390 (Organic & biomolecular chemistry, 2011)
“Also recorded” adds a separate entry of the source. Where two headings read alike, the source gives them in different places.

Tests used:
[1] = molecular target: T1, mouse Vα14Vβ8.2 NKT TCR (glycolipid presented by mouse CD1d) (Mus musculus, UniProt P11609); assay type: binding; conditions: for Kass / Kdiss: Langmuir 1:1 model; for Kdiss: TCR dissociation from mouse CD1d-glycolipid complex
T1 sequence (P11609 19-297): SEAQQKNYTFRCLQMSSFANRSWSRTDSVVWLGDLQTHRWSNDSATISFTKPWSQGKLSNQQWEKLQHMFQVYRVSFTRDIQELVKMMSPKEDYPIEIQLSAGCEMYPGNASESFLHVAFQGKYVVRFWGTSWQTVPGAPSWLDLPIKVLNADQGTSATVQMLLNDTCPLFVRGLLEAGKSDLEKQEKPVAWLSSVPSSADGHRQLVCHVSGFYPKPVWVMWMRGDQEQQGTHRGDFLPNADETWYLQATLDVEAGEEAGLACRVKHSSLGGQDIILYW
T1 sequence (P01887 21-119 partner): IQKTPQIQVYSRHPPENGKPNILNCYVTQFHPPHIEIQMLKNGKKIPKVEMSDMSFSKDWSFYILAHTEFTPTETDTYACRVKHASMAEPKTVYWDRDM
T1 sequence (P01849 1-110 partner): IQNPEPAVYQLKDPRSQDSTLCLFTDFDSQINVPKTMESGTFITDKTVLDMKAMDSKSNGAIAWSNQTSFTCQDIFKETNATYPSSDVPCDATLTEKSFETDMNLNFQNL

mice [2] = assay type: in vivo; conditions: 5 µg intraperitoneal; for cytokine secretion (INF-γ and IL-4): IL-4 at 4h and INF-γ at 16h
Summary of the method: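 Each mouse received an intraperitoneal injection of 5 µg glycolipid (6"-modified α-GalCer analogues, galacturonic acid and α-d-fucopyranosyl types). Serum IL-4 was measured at 4 h and serum INF-γ at 16 h after injection.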

mice [3] = conditions: i.v. administration; cited from earlier work
[4] = system: lung and breast cancer in mice; conditions: lung and breast cancer (GSL-1’: mice bearing lung cancer, equal doses); cited from earlier work
mice [5] = conditions: cited from earlier work
[6] = SPR, TCR binding to mouse CD1d-glycolipid complex
[7] = read-out: KD(Kdiss/Kass), SPR, TCR binding to mouse CD1d-glycolipid complex

| Compound | Kass [1, 6] [M⁻¹ s⁻¹] | Kdiss ([1]; SPR) [s⁻¹] | Kd [1, 7] [nM] | cytokine secretion (INF-γ and IL-4) (mice [2]; serum) | other results |
| --- | --- | --- | --- | --- | --- |
| CCCCCCCCCCCCCCC(O)C(O)C(CO[C@H]1O[C@H](C(=O)O)[C@H](O)[C@H](O)[C@H]1O)NC(=O)CCCCCc1ccccc1 (stereo partly drawn) [compound 14, 1-O-(α-D-galactopyranosyluronate)-2-(6-phenylhexanoyl)amino-octadecane-1,3,4-triol] | 110000 ± 6000 | 0.00811 ± 0.0012 | 75.3 ± 15.2 | abolishes all activity; also recorded: low cytokine release |  |
| 1-O-(α-D-galactopyranosyluronate)-2-hexacosylamino-octadecane-1,3,4-triol [compound 13] | 100000 ± 9000 |  | 165 ± 38.3 | minor cytokine secretion | secretion of INF-γ compared to α-GalCer (mice [3]): drastically lower secretion of INF-γ; efficacy towards cancer compared to α-GalCer [4]: more effective |
| 1-O-(6-deoxy-α-D-galactopyranosyl)-2-hexacosylamino-octadecane-1,3,4-triol [compound 4] | 80000 ± 3000 | 0.00526 ± 0.00029 | 64.8 ± 6 |  | IFN-γ induction compared to α-GalCer (mice [5]): superior to α-GalCer |
| 1-O-(6-deoxy-α-D-galactopyranosyl)-2-hexacosylamino-octadecane-1,3,4-triol [compound 12] | 100000 ± 20000 | 0.00648 ± 0.0018 | 74.4 ± 25 | weak cytokine secretion; also recorded: low cytokine release |  |
| CCCCCCCCCCCCCCCCCCCCCCCCCC(=O)N[C@@H](CO[C@H]1O[C@H](CO)[C@H](O)[C@H](O)[C@H]1O)[C@H](O)[C@H](O)CCCCCCCCCCCCCC [KRN7000 (1), α-galactosylceramide, reference compound] |  |  |  |  | Kd [1]: 11.2 ± 0.2 nM; kon ([1]; read-out: Kass): 130000 M⁻¹ s⁻¹; koff ([1]; read-out: Kdiss): 0.00145 s⁻¹ |
| α-C-GalCer [compound 3, reference compound] |  |  |  |  | Th1/Th2 polarization (mice [2]; INF-γ versus IL-4): no polarization; IL-4 secretion (Th2 response) (mice [2]; serum, measured at 4h): strong Th2 response; INF-γ secretion (mice [2]; serum, measured at 16h): superior INF-γ inducer |
